Assay [1] can be described thus: Inhibition of ASM in dog MDCK cells co-expressing recombinant full length mGFP-tagged KRAS G12V mutant and mCherry-CAAX assessed as reduction in plasma membrane localization of KRAS mutant incubated for 48 hrs by confocal microscopic analysis. Format: cell membranes, Canis lupus familiaris. The gist of the method:
(§1)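 MDCK cells stably co-expressing mGFP-KRAS G12V or mGFP-LactC2 with mCherry-CAAX (HRAS 179–189 C181S/C184S) grown on coverslips in DMEM/10% FBS. Treated 48 h with 0.1% DMSO or graded drug, fixed in 4% paraformaldehyde, then quantitative confocal imaging. Mislocalization scored as the Manders fraction of mCherry-CAAX co-localizing with the GFP probe. IC50 and Emax from three independent experiments.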

In assay [2] the test system is MDCK. Kind of assay: Inhibition of ASM in dog MDCK cells co-expressing recombinant full length mGFP-tagged KRAS G12V mutant and mCherry-CAAX assessed as reduction in plasma membrane localization of KRAS mutant incubated for 48 hrs by confocal microscopic analysis relative to control. Format: cell membranes. The conditions noted are these: Canis lupus familiaris. The gist of the method:
as §1

Assay [3] concerns MDCK. The assay is described as follows: Cytotoxicity against dog MDCK cells at 30 uM. The conditions noted are these: Canis lupus familiaris. Format: functional, cell-based.

As a reminder, the IC50 is the point on the concentration scale where inhibition reaches its midpoint.

Molecules are shown by their SMILES. Activity calls are given as the source filed them. The calls are words filed in the database; no cut-off is given here.

As for `C[C@H](c1ccc(F)cc1)N(CC=C(c1ccccc1)c1ccccc1)CCN1CCN(C)CC1`, the IC50 in assay [1] was found to be 1.5 µM. For the same compound, in assay [2], the Emax was determined as 0.83. In addition, the outcome in assay [3] was Active.

Consider `COc1ccc([C@@H](C)N(CC=C(c2ccccc2)c2ccccc2)CCN2CCC2)cc1`, for which, in assay [1], the IC50 came out at 0.5 µM. In assay [2], the Emax is 0.69. Moreover, in assay [3], the outcome was Active.

As for `C=CCN(CCN1CCN(C)CC1)[C@H](C)c1ccc(OC)cc1`, the IC50 in assay [1] came to 59.3 µM. The Emax in assay [2] worked out at 0.76. For the same compound, the result in assay [3] was inactive.

As for `C[C@H](c1cccc(Cl)c1)N(CC=C(c1ccccc1)c1ccccc1)CCN1CCN(C)CC1`, in assay [1], the half-inhibitory concentration (IC50) came to 11.2 µM. For the same compound, the Emax in assay [2] was 0.77. Also, the result in assay [3] was Active.

As to `CCN(CC)CCN(CC=C(c1ccccc1)c1ccccc1)[C@H](C)c1ccc(OC)cc1`, the Emax in assay [2] came out at 0.89. Besides, the result in assay [3] was Active.

For the compound `C[C@H](c1ccccc1)N(CC=C(c1ccccc1)c1ccccc1)CCN1CCN(C)CC1`, the 50% inhibitory concentration (IC50) in assay [1] came out at 0.6 µM. Moreover, the Emax in assay [2] came to 0.79. Further, the outcome in assay [3] was Active.

For `COc1ccc([C@@H](C)N(CC=C(c2ccccc2)c2ccccc2)CCN2CCNC(=O)C2)cc1`, in assay [1], the 50% inhibitory concentration (IC50) amounted to 7.7 µM. The Emax in assay [2] came out at 0.81. In addition, in assay [3], the outcome was inactive.

As to `COc1ccc([C@@H](C)N(CC=C(c2ccccc2)c2ccccc2)CCN2CCNCC2)cc1`, the IC50 in assay [1] amounted to 1.3 µM. In addition, the Emax in assay [2] was 0.86. For the same compound, in assay [3], the outcome was Active.

On to `C[C@H](c1ccc(Cl)cc1)N(CC=C(c1ccccc1)c1ccccc1)CCN1CCN(C)CC1`, for which the IC50 in assay [1] is 3.8 µM. Besides, in assay [2], the Emax worked out at 0.7. In assay [3], the outcome was Active.

As to `COc1ccc([C@@H](C)N(C)CC=C(c2ccccc2)c2ccccc2)cc1`, in assay [1], the IC50 came out at 3.3 µM. Further, the Emax in assay [2] turned out to be 0.75. Further, the result in assay [3] was inactive.

On to `COc1ccc([C@@H](C)N(CC=C(c2ccccc2)c2ccccc2)CCN(C)C)cc1`, for which the IC50 in assay [1] stood at 11.2 µM. Further, in assay [2], the Emax stood at 0.66. Further, in assay [3], the result was Active.

Regarding `COc1ccc([C@@H](C)N(CC=C(c2ccccc2)c2ccccc2)CCF)cc1`, the IC50 in assay [1] was determined as 10.1 µM. For the same compound, the Emax in assay [2] worked out at 0.52. Besides, the result in assay [3] was inactive.

Turning to `COc1ccc([C@@H](C)N(CC=C(c2ccccc2)c2ccccc2)CCN2CCOCC2)cc1`, in assay [1], the half-maximal inhibitory concentration (IC50) worked out at 4.4 µM. Further, in assay [2], the Emax was found to be 0.86. Further, the outcome in assay [3] was inactive.

For `COc1ccc([C@@H](C)N(C/C=C/c2ccccc2)CCN2CCN(C)CC2)cc1`, the IC50 in assay [1] stood at 14.8 µM. Moreover, the Emax in assay [2] is 0.84. Besides, the result in assay [3] was inactive.

As for `C[C@H](c1ccc([N+](=O)[O-])cc1)N(CC=C(c1ccccc1)c1ccccc1)CCN1CCN(C)CC1`, the IC50 in assay [1] amounted to 5.2 µM. Besides, in assay [2], the Emax turned out to be 0.62. Besides, the outcome in assay [3] was Active.

As to `COc1cccc([C@@H](C)N(CC=C(c2ccccc2)c2ccccc2)CCN2CCN(C)CC2)c1`, the IC50 in assay [1] was determined as 2.8 µM. For the same compound, the Emax in assay [2] was found to be 0.75. Moreover, the outcome in assay [3] was Active.

Turning to `COc1ccc([C@H](C)N(CC=C(c2ccccc2)c2ccccc2)CCN2CCN(C)CC2)cc1`, in assay [1], the IC50 stood at 1.2 µM. The Emax in assay [2] turned out to be 0.83. In assay [3], the result was Active.

For the compound `C=CCN(CC=C(c1ccccc1)c1ccccc1)[C@H](C)c1ccc(OC)cc1`, the IC50 in assay [1] was 13 µM. Further, in assay [2], the Emax turned out to be 0.47. In addition, the outcome in assay [3] was inactive.

`COc1ccc([C@@H](C)N(CC=C(c2ccccc2)c2ccccc2)CCCCN2CCN(C)CC2)cc1`: in assay [2], the Emax was found to be 0.81. Besides, in assay [3], the result was Active.

Turning to `COc1ccc([C@@H](C)N(CC=C(c2ccccc2)c2ccccc2)CC(=O)N2CCN(C)CC2)cc1`, in assay [1], the IC50 amounted to 1.1 µM. In addition, in assay [2], the Emax was 0.73. Further, in assay [3], the outcome was inactive.

As for `COc1ccc([C@@H](C)N(CC=C(c2ccccc2)c2ccccc2)CCN2CCCCC2)cc1`, the IC50 in assay [1] was 0.6 µM. For the same compound, the Emax in assay [2] turned out to be 0.83. The result in assay [3] was Active.

On to `COc1ccc([C@@H](C)N(CC=C(c2ccccc2)c2ccccc2)C(=O)CN2CCN(C)CC2)cc1`, for which the 50% inhibitory concentration (IC50) in assay [1] came out at 7.1 µM. Further, in assay [2], the Emax was 0.51. Further, the result in assay [3] was Active.

On to `COc1ccc([C@@H](C)N(CC=C(c2ccccc2)c2ccccc2)CCO)cc1`, for which the half-maximal inhibitory concentration (IC50) in assay [1] was 0.2 µM. In addition, in assay [2], the Emax was 0.72. The result in assay [3] was inactive.

In the case of `COc1ccccc1[C@@H](C)N(CC=C(c1ccccc1)c1ccccc1)CCN1CCN(C)CC1`, the IC50 in assay [1] came out at 3.8 µM. The Emax in assay [2] worked out at 0.86. Moreover, the result in assay [3] was Active.

With `CCN(CC=C(c1ccccc1)c1ccccc1)[C@H](C)c1ccc(OC)cc1`, in assay [1], the IC50 worked out at 10.6 µM. Also, the Emax in assay [2] was 0.84. For the same compound, the result in assay [3] was inactive.

The record behind these values is ChEMBL document CHEMBL4814013, “Scaffold repurposing of fendiline: Identification of potent KRAS plasma membrane localization inhibitors” (Eur J Med Chem, 2021).
